The record followed here is PubChem BioAssay.

Active and inactive are the calls of the source.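 How the source made its calls, unless noted: active means fluorescence slope after compound addition differing from the mean of all screened samples at 99.7% confidence, in either direction; inactive means the rest.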

A short description of assay [1]: inhibitors of TNFa-induced NFkB p65 translocation, primary screen, imaging, HUVEC, MLSMR starter and 10KST1 sets (AID 438;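 active means inhibition above 20% together with a positive visual image hit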;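 further: compound added about 3h40 before a 20 min TNFalpha stimulation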;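 on inhibition: signal is the nuclear over cytoplasmic p65 intensity ratio per well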). The following applies: HUVEC TNFa-induced p65 nuclear translocation; cell count: measured here: nuclei count (cytotoxicity indicator), at 2.08 µM; inhibition: at 2 µM, stronger effect = higher value, 0% TNFa-plus-vehicle, 100% no-TNFa wells.
Assay [2] is described as follows: inhibitors of E-selectin induction by TNFa, primary screen, imaging, HUVEC, immunofluorescence, MLSMR starter and 10KST1 sets (AID 487;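 active means visually confirmed hit in the image check and inhibition above 20%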;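 on inhibition: signal is fraction of cell area covered by stained E-selectin grains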;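 on nuclei count: 100% = median nuclei count of all wells on the same plate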). The following applies: HUVEC TNFalpha-induced E-selectin immunofluorescence imaging, at 2 µM; inhibition: stronger effect = higher value; nuclei count: measured here: cell number, toxicity.
The nature of assay [3]: DUSP6 inhibitors restoring Erk phosphorylation by chemical complementation, primary imaging in DUSP6-transfected HeLa (AID 609;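 active means compounds giving at least 50% inhibition in the cell-based MKP-3 phosphatase rescue imaging test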;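 on inhibition: phospho-Erk level distribution per well compared with pooled transfected vehicle control wells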). The following applies: HeLa MKP-3 transfected, phospho-Erk imaging KS statistic, at 10 µM, cells stimulated with TPA for 15 min.
The target of assay [4] is Dual specificity protein phosphatase 6 (Homo sapiens) (UniProt Q16828). The description is as above. To be noted: HeLa MKP-3 transfected, phospho-Erk imaging KS statistic; at 10 µM; stronger effect = higher value; cells stimulated with TPA for 15 min.
The target of assay [5] is Voltage-gated potassium channel subunit beta-2 (Rattus norvegicus) (UniProt P62483). The assay is described as follows: KvBeta enzyme negative modulators, primary screen, biochemical, NADPH fluorescence (AID 622;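 active means fluorescence slope higher than the sample average by over 3 SD, cut at about -0.22 in these data, passing the limit was not always enough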;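 further: slope of raw intensity against log time taken from 70 to 1610 s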). The following applies: recombinant KvBeta, 4-cyanobenzaldehyde reduction, at 10 µM, stronger effect = higher value.
The target is the same in assay [6]. The assay is described as follows: KvBeta positive modulators, primary screen, biochemical, NADPH fluorescence (AID 623;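 active means NADPH fluorescence slope more negative than the mean of all samples by about 3 SD, 99.7% confidence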;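 further: fluorescence intensity change per second fitted from 20 to 320 s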). To be noted: Recombinant KvBeta, NADPH fluorescence decrease slope, 10 min; at 10 µM; stronger effect = lower value.
Assay [7] addresses Alpha-2C adrenergic receptor (Homo sapiens) (UniProt P18825). The assay is described as follows: modulators of alpha2C/GIRK thallium flux, primary screen, cell-based, HEK293 alpha2C/GIRK1/2 (AID 624).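 Further: slope of fluorescence ratio to pre-addition baseline per second over 15 to 24 s.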 To be noted: thallium flux BTC fluorescence, at 10 µM, actives lie on both sides.
A short description of assay [8]: inhibitors of larval lipid processing in zebrafish, primary screen, whole organism, PED6 fluorescence, gall bladder and intestine (AID 686;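 active means a full or partial loss of lipid-probe fluorescence in the fish gall bladder, intestine or both, judged by eye; inactive means no fluorescence loss, or compound toxic to the fish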;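 further: larvae 5 to 7 days old with five fish per well; signal comes from phospholipase A2 cleavage of quenched PED6 carried via bile; overnight exposure to compound and PED6 before scoring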). To be noted: Zebrafish larvae PED6 lipid processing, fluorescence scoring; screened at 20 µM (by protocol). In a few lines:
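System: live zebrafish larvae aged 5-7 days, whole organism; measure: graded gall bladder and intestinal fluorescence inhibition per well; incubation: overnight exposure; reagent: ingested quenched lipid PED6 at 100 nM; signal: By-eye fluorescence microscopy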

A short description of assay [9]: inhibitors of Chlamydomonas gravitaxis, primary screen, whole organism, Chlamydomonas reinhardtii, WT vs cilia-less mutant, absorbance, 96-well (AID 463189;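 active means inhibition at or above 50% relative to wild type and mutant plate controls; inactive means inhibition below 50%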;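 further: 0% = wild type cc124 cells in DMSO and 100% = ciliumless bld1 mutant cells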). The following applies: OD600 absorbance, 2 days, at 10 µM, stronger effect = higher value.
Where [10] appears, read: measured here: cell density z-score.
Setting [11] is: measured here: nuclear c-Myc green intensity z-score.
The mark [12] stands for this setting: measured here: nuclear pErk red intensity z-score, stronger effect = higher value.

Sequence of Dual specificity protein phosphatase 6 (Homo sapiens) (Q16828 whole entry, looked up): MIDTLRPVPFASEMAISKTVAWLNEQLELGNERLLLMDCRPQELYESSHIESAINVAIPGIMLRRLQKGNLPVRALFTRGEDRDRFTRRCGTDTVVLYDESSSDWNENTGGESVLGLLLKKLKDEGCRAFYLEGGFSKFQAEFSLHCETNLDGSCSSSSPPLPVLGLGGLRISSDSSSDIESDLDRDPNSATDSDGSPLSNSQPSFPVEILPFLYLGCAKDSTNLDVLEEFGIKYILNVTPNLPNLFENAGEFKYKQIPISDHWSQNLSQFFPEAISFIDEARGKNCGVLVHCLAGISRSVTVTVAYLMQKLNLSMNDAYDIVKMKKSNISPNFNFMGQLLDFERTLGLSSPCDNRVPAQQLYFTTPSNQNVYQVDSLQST
Sequence of Alpha-2C adrenergic receptor (Homo sapiens) (P18825 whole entry, looked up): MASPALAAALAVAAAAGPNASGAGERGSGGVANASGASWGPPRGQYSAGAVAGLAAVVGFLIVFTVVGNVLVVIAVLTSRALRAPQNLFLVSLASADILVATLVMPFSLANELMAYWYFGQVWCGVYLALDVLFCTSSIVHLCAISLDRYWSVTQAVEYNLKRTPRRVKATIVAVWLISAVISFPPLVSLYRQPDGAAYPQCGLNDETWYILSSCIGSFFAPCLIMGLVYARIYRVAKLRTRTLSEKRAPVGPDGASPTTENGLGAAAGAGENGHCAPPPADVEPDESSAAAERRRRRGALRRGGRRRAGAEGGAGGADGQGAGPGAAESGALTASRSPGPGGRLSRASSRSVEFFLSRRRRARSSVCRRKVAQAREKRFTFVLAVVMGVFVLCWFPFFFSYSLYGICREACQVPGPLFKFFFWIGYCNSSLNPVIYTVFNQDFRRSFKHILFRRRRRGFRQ
Sequence of Voltage-gated potassium channel subunit beta-2 (Rattus norvegicus) (P62483 whole entry, looked up): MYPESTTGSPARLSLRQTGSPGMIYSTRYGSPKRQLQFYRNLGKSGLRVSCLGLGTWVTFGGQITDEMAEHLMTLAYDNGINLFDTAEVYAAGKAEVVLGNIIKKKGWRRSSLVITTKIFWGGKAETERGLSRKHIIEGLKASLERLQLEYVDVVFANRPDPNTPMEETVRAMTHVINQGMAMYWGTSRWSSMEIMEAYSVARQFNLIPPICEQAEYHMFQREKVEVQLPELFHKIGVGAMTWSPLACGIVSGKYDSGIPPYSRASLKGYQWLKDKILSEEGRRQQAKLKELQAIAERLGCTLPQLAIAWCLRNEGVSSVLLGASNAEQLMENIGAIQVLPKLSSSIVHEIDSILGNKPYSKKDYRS

In the case of `CCN=C1SC(C(=O)Nc2ccc(Cl)c(Cl)c2)CC(=O)N1CC` (stereo unspecified), the cell count in assay [1] came to 388. For the same compound, the inhibition in [1] is -0.4% (inactive); in assay [2], -56.6% (inactive); in assay [4], 7.42% (inactive); in [9], 0.946% (inactive). For the same compound, in assay [2], the nuclei count stood at 133%. Moreover, the z-score was 1.74 in assay [3] (setting [10]), -1.1 in assay [3] (setting [11]) and -1.57 in assay [3] (setting [12]). For the same compound, in assay [5], the fluorescence slope is -0.423 (inactive). Also, the NADPH fluorescence slope in assay [6] is -0.000131 (inactive). In addition, the slope in [7] was 0.00577 (inactive). In addition, in assay [8], the compound was called inactive.

In the case of `Cc1c(/C(O)=C2\C(=O)C(=O)N(CCN(C)C)C2c2cccs2)cnn1-c1ccccc1` (stereo unspecified), the cell count in assay [1] was 544. Further, the inhibition in [1] is 1.9% (inactive); in assay [2] it was -68.6% (inactive); in assay [4], -5.26% (inactive); in [9] it was -16.4% (inactive). In [2], this compound had a nuclei count of 127%. Also, the z-score was 1.03 in assay [3] (setting [10]), -0.0076 in assay [3] (setting [11]) and 0.683 in assay [3] (setting [12]). Also, in [5], the fluorescence slope is -0.578 (inactive). Also, in assay [6], the NADPH fluorescence slope was -3.3e-05 (inactive). In addition, the slope in assay [7] was 0.00515 (inactive). In [8], the outcome was inactive.

`Cc1nc(-c2c(-c3ccc(O)cc3O)noc2C(F)(F)F)cs1`: in assay [1], the cell count came out at 518. The inhibition is -18.3% (inactive) in assay [1], -135% (inactive) in assay [2], 20.2% (inactive) in assay [4] and 20.1% (inactive) in assay [9]. Besides, the nuclei count in [2] was 163%. Further, the z-score in assay [3] (setting [10]) was 0.818; in [3] (setting [11]) it was -0.387; in [3] (setting [12]), 0.0899. Also, the fluorescence slope in [5] is -0.468 (inactive). In addition, the NADPH fluorescence slope in assay [6] was -0.000226 (inactive). For the same compound, the slope in assay [7] was 0.00467 (inactive). Further, the compound was classed as inactive in [8].

`Cc1ccc2[nH]c(CCN(C)C)c(CC#N)c2c1`: in [1], the cell count is 564. Also, the inhibition in assay [1] is 4.9% (inactive); in assay [2], -74.2% (inactive); in [4] it was 18.6% (inactive); in assay [9], 10.4% (inactive). In [2], this compound showed a nuclei count of 206%. Also, the z-score is -1.01 in assay [3] (setting [10]), -0.567 in assay [3] (setting [11]) and 1.52 in assay [3] (setting [12]). Besides, the fluorescence slope in [5] is -0.364 (inactive). Further, the NADPH fluorescence slope in assay [6] was -2.8e-05 (inactive). In [7], the slope was 0.0055 (inactive). Also, in [8], the compound was called inactive.

On to `Cc1nnc(SCc2nc3ccccc3[nH]2)s1`, for which, in [1], the cell count is 417. The inhibition was -9.9% (inactive) in assay [1], -178% (inactive) in assay [2], -5.89% (inactive) in assay [4] and 9.63% (inactive) in [9]. For the same compound, in [2], the nuclei count is 172%. Also, the z-score in assay [3] (setting [10]) was 1.08; in assay [3] (setting [11]) it was -0.712; in [3] (setting [12]), -0.186. The fluorescence slope in [5] is -0.368 (inactive). For the same compound, the NADPH fluorescence slope in assay [6] is -5.3e-05 (inactive). For the same compound, the slope in [7] is 0.00478 (inactive). Besides, the result in assay [8] was inactive.

On to `O=C(OCCN1CCOCC1)c1ccc(OCCN2CCOCC2)cc1`, for which the cell count in assay [1] was 573. The inhibition is -2.2% (inactive) in assay [1], -54.5% (inactive) in [2], 1.75% (inactive) in assay [4] and 32.3% (inactive) in assay [9]. This compound also displayed a nuclei count in assay [2] of 130%. In addition, the z-score in assay [3] (setting [10]) was -0.658; in assay [3] (setting [11]) it was 0.853; in assay [3] (setting [12]), 0.881. For the same compound, in assay [5], the fluorescence slope is -0.555 (inactive). In assay [6], the NADPH fluorescence slope was -5.3e-05 (inactive). For the same compound, the slope in assay [7] was 0.00568 (inactive). Moreover, the compound was called inactive in assay [8].

Regarding `Cn1nnnc1-c1cc(Br)ccc1NC(=O)c1ccccc1`, the cell count in [1] was 397. For the same compound, the inhibition in assay [1] was -1.8% (inactive); in assay [2], -2.9% (inactive); in assay [4], -8.27% (inactive); in assay [9] it was -4.44% (inactive). Also, the nuclei count in assay [2] came out at 93.6%. Also, the z-score in assay [3] (setting [10]) was -0.94; in [3] (setting [11]), 1.01; in [3] (setting [12]), -1.17. Further, in [5], the fluorescence slope is -0.39 (inactive). The NADPH fluorescence slope in assay [6] is 7.2e-07 (inactive). Besides, the slope in [7] was 0.00973 (inactive). The outcome in assay [8] was inactive.
